Results: ChEMBL document CHEMBL1122115, “Antimalarials. 13. 5-Alkoxy analogues of 4-methylprimaquine” (1982)

Legend:
Assay type in all cases: functional
Mus musculus [1] = test: Antimalarial activity against Plasmodium berghei in mice (Mus musculus) at 20 mg/kg dose administered subcutaneously; active; details: route subcutaneous
Procedure, shortened: (§1)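 Primary mouse screen: groups of five mice infected with a lethal dose of P. berghei 3 days before drug administration. Drug given subcutaneously, routinely in sesame or peanut oil. Mean survival time compared with infected untreated controls; extension in survival time (ΔMST) taken as antimalarial activity.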

Mus musculus [2] = test: Antimalarial activity against Plasmodium berghei in mice (Mus musculus) at 40 mg/kg dose administered subcutaneously; active; details: route subcutaneous; procedure, shortened: as §1
Mus musculus [3] = test: Antimalarial activity against Plasmodium berghei in mice (Mus musculus) at 10 mg/kg dose administered subcutaneously; active; details: route subcutaneous; procedure, shortened: as §1
Mus musculus [4] = test: Antimalarial activity against Plasmodium berghei in mice (Mus musculus) at 640 mg/kg dose administered subcutaneously; toxic; details: route subcutaneous; procedure, shortened: as §1
Mus musculus [5] = test: Antimalarial activity against Plasmodium berghei in mice (Mus musculus) at 5 mg/kg dose administered subcutaneously; active; details: route subcutaneous; procedure, shortened: as §1
Mus musculus [6] = test: Antimalarial activity against Plasmodium berghei in mice (Mus musculus) at 160 mg/kg dose administered subcutaneously; toxic; details: route subcutaneous; procedure, shortened: as §1
Plasmodium cynomolgi [7] = test: Radio curative antimalarial activity against Plasmodium cynomolgi in Rhesus monkey at 0.25 mg/kg (base/day) peroral dose; cured 0 of 3; details: route oral
Plasmodium cynomolgi [8] = test: Radio curative antimalarial activity against Plasmodium cynomolgi in rhesus monkey at 0.75 mg/kg (base/day) peroral dose; cured 0 of 3; details: route oral
Mus musculus [9] = test: Antimalarial activity against Plasmodium berghei in mice (Mus musculus) at 40 mg/kg dose administered subcutaneously; toxic; details: route subcutaneous; procedure, shortened: as §1
Plasmodium cynomolgi [10] = test: Radio curative antimalarial activity against Plasmodium cynomolgi in rhesus monkey at 0.25 mg/kg (base/day) peroral dose; cured 0 of 3; details: route oral
Mus musculus [11] = test: Antimalarial activity against Plasmodium berghei in mice (Mus musculus) at 20 mg/kg dose administered subcutaneously; details: route subcutaneous; procedure, shortened: as §1
Mus musculus [12] = test: Antimalarial activity against Plasmodium berghei in mice (Mus musculus) at 40 mg/kg dose administered subcutaneously; active/3 toxic; details: route subcutaneous; procedure, shortened: as §1
Plasmodium cynomolgi [13] = test: Radio curative antimalarial activity against Plasmodium cynomolgi in rhesus monkey at 0.25 mg/kg (base/day) peroral dose; cured 2 of 4; details: route oral
Plasmodium cynomolgi [14] = test: Radio curative antimalarial activity against Plasmodium cynomolgi in rhesus monkey at 0.75 mg/kg (base/day) peroral dose;cured 3 of 5; details: route oral
Mus musculus [15] = test: Antimalarial activity against Plasmodium berghei in mice (Mus musculus) at 20 mg/kg dose administered subcutaneously; active/3 toxic; details: route subcutaneous; procedure, shortened: as §1
Plasmodium cynomolgi [16] = test: Radio curative antimalarial activity against Plasmodium cynomolgi in rhesus monkey at 0.5 mg/kg (base/day) peroral dose; cured 1 of 1; details: route oral
Plasmodium cynomolgi [17] = test: Radio curative antimalarial activity against Plasmodium cynomolgi in rhesus monkey at 0.25 mg/kg (base/day) peroral dose; cured 5 of 6; details: route oral
Plasmodium cynomolgi [18] = test: Radio curative antimalarial activity against Plasmodium cynomolgi in rhesus monkey at 0.75 mg/kg (base/day) peroral dose; cured 0 of 2; details: route oral
Mus musculus [19] = test: Antimalarial activity against Plasmodium berghei in mice (Mus musculus) at 80 mg/kg dose administered subcutaneously; details: route subcutaneous; procedure, shortened: as §1
Mus musculus [20] = test: Antimalarial activity against Plasmodium berghei in mice (Mus musculus) at 320 mg/kg dose administered subcutaneously; active/3 toxic; details: route subcutaneous; procedure, shortened: as §1
Mus musculus [21] = test: Antimalarial activity against Plasmodium berghei in mice (Mus musculus) at 160 mg/kg dose administered subcutaneously; active; details: route subcutaneous; procedure, shortened: as §1
Plasmodium cynomolgi [22] = test: Radio curative antimalarial activity against Plasmodium cynomolgi in rhesus monkey at 0.25 mg/kg (base/day) peroral dose; cured 0 of 2; details: route oral
Mus musculus [23] = test: Antimalarial activity against Plasmodium berghei in mice (Mus musculus) at 40 mg/kg dose administered subcutaneously; details: route subcutaneous; procedure, shortened: as §1
Mus musculus [24] = test: Antimalarial activity against Plasmodium berghei in mice (Mus musculus) at 160 mg/kg dose administered subcutaneously; details: route subcutaneous; procedure, shortened: as §1
Mus musculus [25] = test: Antimalarial activity against Plasmodium berghei in mice (Mus musculus) at 640 mg/kg dose administered subcutaneously; details: route subcutaneous; procedure, shortened: as §1

Structure (SMILES): CCC(CCCN)Nc1cc2c(c3c(C)ccnc13)OCCO2 (stereo unspecified)
- Delta MST (Mus musculus [1]): 7.2 days
- Delta MST (Mus musculus [2]): 7.6 days
- Delta MST (Mus musculus [3]): 7.6 days
- Delta MST (Mus musculus [4]): 5 days
- Delta MST (Mus musculus [5]): 7.8 days
- Delta MST (Mus musculus [6]): 5 days
- Cured animals (Plasmodium cynomolgi [7]): 0
- Cured animals (Plasmodium cynomolgi [8]): 0

Structure (SMILES): Cc1ccnc2c(NC(C)CCCN)cc3c(c12)OCCO3 (stereo unspecified)
- Delta MST (Mus musculus [1]): 11.1 days
- number of mice died of toxicity (Mus musculus [9]): 5 mice
- Delta MST (Mus musculus [3]): 8.3 days
- Delta MST (Mus musculus [4]): 5 days
- Delta MST (Mus musculus [5]): 6.7 days
- Delta MST (Mus musculus [6]): 5 days
- Cured animals (Plasmodium cynomolgi [8]): 0
- Cured animals (Plasmodium cynomolgi [10]): 0

Structure (SMILES): COc1cc(NC(C)CCCN)c2nc(C)cc(C)c2c1OC (stereo unspecified)
- Delta MST (Mus musculus [11]): 4.9 days
- Delta MST (Mus musculus [12]): 6.3 days
- Delta MST (Mus musculus [4]): 5 days
- Cured animals (Plasmodium cynomolgi [13]): 2
- Delta MST (Mus musculus [6]): 5 days
- Cured animals (Plasmodium cynomolgi [14]): 3

Structure (SMILES): COc1cc(NCCCC(C)N)c2nccc(C)c2c1OC (stereo unspecified)
- number of mice died of toxicity (Mus musculus [9]): 5 mice
- Delta MST (Mus musculus [4]): 5 days
- Delta MST (Mus musculus [15]): 11.4 days
- Delta MST (Mus musculus [6]): 5 days
- Cured animals (Plasmodium cynomolgi [16]): 1
- Cured animals (Plasmodium cynomolgi [17]): 5

Structure (SMILES): COc1cc(NCCCC(C)N)c2ncccc2c1OC (stereo unspecified)
- Delta MST (Mus musculus [11]): 1.3 days
- Delta MST (Mus musculus [4]): 5 days
- Cured animals (Plasmodium cynomolgi [18]): 0
- Delta MST (Mus musculus [19]): 5.1 days
- Delta MST (Mus musculus [20]): 9.9 days
- Delta MST (Mus musculus [21]): 7.3 days
- Cured animals (Plasmodium cynomolgi [22]): 0
- Delta MST (Mus musculus [23]): 3.1 days

Structure (SMILES): CCC(CCCN)Nc1cc2c(c3c(C)ccnc13)OCO2 (stereo unspecified)
- Delta MST (Mus musculus [24]): 0.5 days
- Delta MST (Mus musculus [25]): 0.9 days
- Cured animals (Plasmodium cynomolgi [8]): 0
- Cured animals (Plasmodium cynomolgi [10]): 0
- Delta MST (Mus musculus [23]): 0.5 days
